Calls of active or inactive are those of the source. No cut-off for these calls is given here.
Tests used:
A-431 = test: Antiproliferative activity against human A431 cells overexpressing wild-type EGFR after 72 hrs by MTT assay; assay type: functional, cell-based; conditions: A-431, 72 h
NCI-H1975 = test: Antiproliferative activity against human NCI-H1975 cells expressing L858R/T790M mutant EGFR after 72 hrs by MTT assay; assay type: functional, cell-based; conditions: NCI-H1975, 72 h
[1] = biological target: T1, Epidermal growth factor receptor (Homo sapiens, UniProt P00533); test: Inhibition of wild type human EGFR preincubated for 5 mins followed by ATP addition for 30 mins by HTRF assay
T1 sequence (P00533 whole entry): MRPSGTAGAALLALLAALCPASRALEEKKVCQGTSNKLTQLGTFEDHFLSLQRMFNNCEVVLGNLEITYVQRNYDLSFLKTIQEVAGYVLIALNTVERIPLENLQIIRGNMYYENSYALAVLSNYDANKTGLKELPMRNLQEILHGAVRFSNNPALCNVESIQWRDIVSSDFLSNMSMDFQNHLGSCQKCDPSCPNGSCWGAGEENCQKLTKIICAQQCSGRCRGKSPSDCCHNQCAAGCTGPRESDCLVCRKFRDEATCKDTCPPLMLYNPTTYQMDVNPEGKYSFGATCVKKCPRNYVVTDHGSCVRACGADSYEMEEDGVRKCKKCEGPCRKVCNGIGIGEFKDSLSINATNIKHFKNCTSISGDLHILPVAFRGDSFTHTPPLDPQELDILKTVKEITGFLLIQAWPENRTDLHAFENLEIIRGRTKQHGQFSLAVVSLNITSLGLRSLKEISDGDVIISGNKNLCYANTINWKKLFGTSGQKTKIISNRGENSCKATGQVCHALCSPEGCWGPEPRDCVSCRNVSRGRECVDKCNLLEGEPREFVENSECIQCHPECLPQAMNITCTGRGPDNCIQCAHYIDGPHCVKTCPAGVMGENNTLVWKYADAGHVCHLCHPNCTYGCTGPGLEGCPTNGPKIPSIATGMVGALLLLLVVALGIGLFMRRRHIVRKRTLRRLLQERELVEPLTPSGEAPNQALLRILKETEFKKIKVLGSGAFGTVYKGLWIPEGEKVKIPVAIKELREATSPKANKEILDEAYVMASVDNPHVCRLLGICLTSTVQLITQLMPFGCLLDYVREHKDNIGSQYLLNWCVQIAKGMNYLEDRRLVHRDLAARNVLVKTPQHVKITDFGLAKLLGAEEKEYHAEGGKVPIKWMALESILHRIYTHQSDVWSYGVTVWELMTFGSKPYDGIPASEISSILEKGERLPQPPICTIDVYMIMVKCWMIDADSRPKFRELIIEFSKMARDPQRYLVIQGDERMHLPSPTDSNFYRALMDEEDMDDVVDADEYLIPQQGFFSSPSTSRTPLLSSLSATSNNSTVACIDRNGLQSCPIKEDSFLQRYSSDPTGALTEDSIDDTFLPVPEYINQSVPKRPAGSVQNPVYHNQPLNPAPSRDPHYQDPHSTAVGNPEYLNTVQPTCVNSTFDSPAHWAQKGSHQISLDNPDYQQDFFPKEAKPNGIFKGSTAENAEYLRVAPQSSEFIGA

[2] = biological target: Epidermal growth factor receptor (Homo sapiens, UniProt P00533, L858R); test: Inhibition of recombinant human EGFR L858R mutant expressed in baculovirus infected insect cells preincubated for 5 mins followed by ATP addition for 30 mins by HTRF assay
Chain of Epidermal growth factor receptor (Homo sapiens, UniProt P00533, L858R) (P00533 25-1210 L858R limits assumed): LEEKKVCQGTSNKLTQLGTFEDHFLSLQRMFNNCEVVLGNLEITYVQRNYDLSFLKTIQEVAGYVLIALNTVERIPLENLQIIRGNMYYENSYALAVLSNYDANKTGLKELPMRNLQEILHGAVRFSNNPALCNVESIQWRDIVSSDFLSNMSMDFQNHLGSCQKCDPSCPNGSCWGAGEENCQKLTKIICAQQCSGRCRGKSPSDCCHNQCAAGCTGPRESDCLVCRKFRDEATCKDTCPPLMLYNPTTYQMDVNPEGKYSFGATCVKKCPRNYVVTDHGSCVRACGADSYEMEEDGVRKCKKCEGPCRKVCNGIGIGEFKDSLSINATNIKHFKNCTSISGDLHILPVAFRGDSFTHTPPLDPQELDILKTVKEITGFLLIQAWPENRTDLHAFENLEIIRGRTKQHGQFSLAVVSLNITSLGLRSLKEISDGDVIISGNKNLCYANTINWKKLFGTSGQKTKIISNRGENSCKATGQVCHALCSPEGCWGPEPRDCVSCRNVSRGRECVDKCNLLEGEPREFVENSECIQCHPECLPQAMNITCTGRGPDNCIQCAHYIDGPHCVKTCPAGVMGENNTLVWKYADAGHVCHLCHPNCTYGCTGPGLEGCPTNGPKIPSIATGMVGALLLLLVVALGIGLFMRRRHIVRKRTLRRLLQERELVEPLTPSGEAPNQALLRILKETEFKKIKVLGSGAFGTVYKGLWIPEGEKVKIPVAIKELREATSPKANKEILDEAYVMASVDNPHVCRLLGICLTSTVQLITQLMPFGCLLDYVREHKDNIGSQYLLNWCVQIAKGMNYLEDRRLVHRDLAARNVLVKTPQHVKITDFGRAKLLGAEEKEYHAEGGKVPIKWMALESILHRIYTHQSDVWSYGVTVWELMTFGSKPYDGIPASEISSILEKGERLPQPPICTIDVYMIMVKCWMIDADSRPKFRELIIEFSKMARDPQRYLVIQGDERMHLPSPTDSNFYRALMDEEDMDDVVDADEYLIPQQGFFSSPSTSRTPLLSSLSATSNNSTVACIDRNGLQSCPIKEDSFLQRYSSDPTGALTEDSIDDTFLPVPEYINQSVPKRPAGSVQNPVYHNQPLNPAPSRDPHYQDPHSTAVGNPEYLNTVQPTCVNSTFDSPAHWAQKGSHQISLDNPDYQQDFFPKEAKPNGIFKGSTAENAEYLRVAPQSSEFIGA
Method in brief: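 Purchased EGFR L858R kinase and substrate were preincubated with compound for 5 min in enzymatic buffer. ATP was then added to start the reaction, which ran 30 min at room temperature. It was stopped with EDTA-containing detection reagents, and HTRF detection ran for 1 h. IC50 was fitted from the dose-response data as the mean of three independent experiments.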

[3] = biological target: Epidermal growth factor receptor (Homo sapiens, UniProt P00533, T790M); test: Inhibition of EGFR T790M mutant (unknown origin) preincubated for 5 mins followed by ATP addition for 30 mins by HTRF assay; assay type: protein assay
Chain of Epidermal growth factor receptor (Homo sapiens, UniProt P00533, T790M) (P00533 25-1210 T790M limits assumed): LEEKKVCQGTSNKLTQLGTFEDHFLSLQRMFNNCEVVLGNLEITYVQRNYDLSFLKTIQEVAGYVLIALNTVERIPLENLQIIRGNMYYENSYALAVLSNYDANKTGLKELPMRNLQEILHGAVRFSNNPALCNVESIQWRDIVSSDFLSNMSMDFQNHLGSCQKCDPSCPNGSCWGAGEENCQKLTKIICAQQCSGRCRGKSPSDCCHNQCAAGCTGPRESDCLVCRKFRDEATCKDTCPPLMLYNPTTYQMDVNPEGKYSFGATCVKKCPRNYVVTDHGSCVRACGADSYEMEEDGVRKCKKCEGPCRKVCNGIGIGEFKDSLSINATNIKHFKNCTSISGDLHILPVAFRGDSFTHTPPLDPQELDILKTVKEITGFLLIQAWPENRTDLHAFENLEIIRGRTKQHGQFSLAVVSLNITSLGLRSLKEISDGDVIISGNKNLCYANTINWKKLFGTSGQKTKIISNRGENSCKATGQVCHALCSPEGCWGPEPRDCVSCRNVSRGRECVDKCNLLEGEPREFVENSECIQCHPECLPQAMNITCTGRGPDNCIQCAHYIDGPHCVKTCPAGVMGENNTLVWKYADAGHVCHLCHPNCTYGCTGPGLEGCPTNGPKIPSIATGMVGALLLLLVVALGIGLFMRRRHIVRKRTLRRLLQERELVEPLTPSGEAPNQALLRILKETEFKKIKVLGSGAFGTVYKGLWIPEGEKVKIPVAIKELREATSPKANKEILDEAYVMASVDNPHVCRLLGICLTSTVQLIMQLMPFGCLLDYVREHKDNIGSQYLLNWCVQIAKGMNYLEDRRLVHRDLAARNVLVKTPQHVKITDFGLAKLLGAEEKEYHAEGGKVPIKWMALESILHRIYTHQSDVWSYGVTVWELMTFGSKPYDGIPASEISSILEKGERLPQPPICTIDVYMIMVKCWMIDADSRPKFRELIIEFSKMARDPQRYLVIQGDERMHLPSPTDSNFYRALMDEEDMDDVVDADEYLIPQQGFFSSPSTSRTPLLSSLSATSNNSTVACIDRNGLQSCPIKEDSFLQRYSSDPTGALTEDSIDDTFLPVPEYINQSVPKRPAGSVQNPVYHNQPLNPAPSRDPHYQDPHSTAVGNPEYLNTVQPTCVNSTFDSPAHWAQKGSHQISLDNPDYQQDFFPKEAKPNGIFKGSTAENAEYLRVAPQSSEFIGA

A549 = test: Cytotoxicity against human A549 cells assessed as cell growth inhibition after 72 hrs by MTT assay; assay type: ADME, cell-based; conditions: A549, 72 h
HepG2 = test: Cytotoxicity against human HepG2 cells assessed as cell growth inhibition after 72 hrs by MTT assay; assay type: ADME, cell-based; conditions: HepG2, 72 h
[4] = biological target: T1, Epidermal growth factor receptor; test: Inhibition of EGF-induced EGFR phosphorylation in human A431 cells at 1 uM preincubated for 1 hr followed by EGF addition for 15 mins by Western blot analysis; assay type: cell-based; conditions: A-431
Method in brief: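 A431 cells (5 x 10^5/well) were seeded overnight. They were exposed to 1 µM compound for 1 h at 37 °C, then immediately given EGF (20 ng/ml) for 15 min. Whole-cell lysates were made in Tris/NaCl/EDTA/SDS/deoxycholate/NP-40 buffer with aprotinin and PMSF, then cleared at 4 °C. Equal protein was run on SDS-PAGE and blotted for EGFR, p-EGFR and β-actin, with ECL detection.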

[5] = biological target: T1, Epidermal growth factor receptor; test: Inhibition of EGF-induced EGFR phosphorylation in human A431 cells at 1 uM preincubated for 1 hr followed by compound washout for 5 hrs and subsequent EGF addition for 15 mins by Western blot analysis; assay type: cell-based; conditions: A-431
Method in brief: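 A431 cells (5 x 10^5/well) were seeded overnight and treated with 1 µM compound for 1 h at 37 °C. Cells were washed 10 times with fresh medium over 5 h, then stimulated with EGF (20 ng/ml) for 15 min. Lysates were made in RIPA-type buffer with protease inhibitors, and equal protein was immunoblotted for EGFR, p-EGFR and β-actin, with ECL detection.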

[6] = Chemical stability of the compound assessed as compound remaining at 1 uM at pH 7.4 after 24 hrs by HPLC-HRMS method; assay type: physicochemical; conditions: buffer, read-out: Stability
Method in brief: (§1)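 Buffers were 0.2 M PBS at pH 7.4, 9.0 or 10.0, held at 37 °C. Compound stock was made in CH3CN, then diluted into pre-warmed buffer. Aliquots taken at regular time points were injected directly into LC-TOF MS, and percentage of parent compound remaining was read out.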

[7] = Chemical stability of the compound assessed as compound remaining at 1 uM at pH 9 after 24 hrs by HPLC-HRMS method; assay type: physicochemical; conditions: buffer, read-out: Stability; method in brief: as §1
[8] = Chemical stability of the compound assessed as compound remaining at 1 uM at pH 10 after 24 hrs by HPLC-HRMS method; assay type: physicochemical; conditions: buffer, read-out: Stability; method in brief: as §1

SMILES	IC50 (A-431)	IC50 (NCI-H1975)	also measured
O=C1N[C@@H](C(=O)Nc2cc3c(Nc4ccc(F)c(Cl)c4)ncnc3cc2O[C@H]2CCOC2)CO1	11 µM	> 50 µM	
O=C1N[C@H](C(=O)Nc2cc3c(Nc4ccc(F)c(Cl)c4)ncnc3cc2OCCN2CCCCC2)CO1	3.5 µM	5.85 µM	IC50 [1]: 0.0255 µM; IC50 [2]: 0.00779 µM; IC50 [3]: 0.333 µM; IC50 (A549): 42.9 µM; IC50 (HepG2): > 50 µM
CCOc1cc2ncnc(Nc3ccc(OCC4CC4)c(Cl)c3)c2cc1NC(=O)[C@H]1NC(=O)O[C@@H]1C	7.35 µM	12.7 µM	
CCOc1cc2ncnc(Nc3ccc4c(cnn4Cc4cccc(F)c4)c3)c2cc1NC(=O)[C@H]1COC(=O)N1	18.9 µM	> 50 µM	
COc1cc2ncnc(Nc3cccc(C(F)(F)F)c3)c2cc1NC(=O)[C@@H]1COC(=O)N1	13.5 µM	10.8 µM	
CCOc1cc2ncnc(N[C@@H](C)c3ccccc3)c2cc1NC(=O)[C@H]1COC(=O)N1	15 µM	4.95 µM	
CN1CCOC[C@@H]1COc1cc2ncnc(Nc3ccc(F)c(Cl)c3)c2cc1NC(=O)[C@@H]1COC(=O)N1	18.7 µM	7.4 µM	
CN1CCC(COc2cc3ncnc(Nc4ccc(F)c(Cl)c4F)c3cc2NC(=O)[C@@H]2COC(=O)N2)CC1	2.43 µM	21.1 µM	
CCOc1cc2ncnc(Nc3ccc(OCc4cccc(F)c4)c(Cl)c3)c2cc1NC(=O)[C@H]1NC(=O)O[C@@H]1C	3.36 µM	4.28 µM	IC50 [1]: 0.00257 µM; IC50 [2]: 0.012 µM; IC50 [3]: 0.295 µM; IC50 (A549): 32.9 µM; IC50 (HepG2): 30.8 µM
COc1ccc(Nc2ncnc3cc(OC)c(NC(=O)[C@@H]4COC(=O)N4)cc23)cc1	34.9 µM	10 µM	
COc1cc2ncnc(Nc3ccc(F)c(Cl)c3)c2cc1NC(=O)[C@@H]1COC(=O)N1	9.2 µM	6.8 µM	IC50 [1]: 0.00106 µM; IC50 [2]: 0.00031 µM; IC50 [3]: 0.0263 µM; IC50 (A549): 14.9 µM; IC50 (HepG2): > 100 µM; inhibition [4]: Active; inhibition [5]: inactive; remaining at 24 h, 1 µM [6]: 97.1%; remaining at 24 h, 1 µM [7]: 89.9%; remaining at 24 h, 1 µM [8]: 85.8%
CCOc1cc2ncnc(Nc3ccc(OCc4cccc(F)c4)c(Cl)c3)c2cc1NC(=O)[C@@H]1COC(=O)N1	3.89 µM	3.87 µM	IC50 [1]: 0.00134 µM; IC50 [2]: 0.00562 µM; IC50 [3]: 0.0532 µM; IC50 (A549): 11.6 µM; IC50 (HepG2): > 50 µM
COc1cc2ncnc(Nc3ccc(F)c(Cl)c3)c2cc1NC(=O)[C@@H]1CCC(=O)N1	21.8 µM	> 50 µM	
O=C1N[C@H](C(=O)Nc2cc3c(Nc4ccc(F)c(Cl)c4)ncnc3cc2O[C@H]2CCOC2)CO1	22.8 µM	9.33 µM	
O=C1N[C@@H](C(=O)Nc2cc3c(Nc4ccc(F)c(Cl)c4)ncnc3cc2OCCCN2CCOCC2)CO1	> 50 µM	37.2 µM	
CCOc1cc2ncnc(Nc3ccc4c(cnn4Cc4cccc(F)c4)c3)c2cc1NC(=O)[C@@H]1COC(=O)N1	10.8 µM	10.5 µM	
